These results are taken from ChEMBL document CHEMBL3045343, “Nematicidal activity of 2-thiophenecarboxaldehyde and methylisothiocyanate from caper (Capparis spinosa) against Meloidogyne incognita” (J Agric Food Chem, 2012).

Test [1] relates to Meloidogyne incognita. The test is described as follows: Nematicidal activity against Meloidogyne incognita (root-knot nematode) juveniles J2 assessed as paralysis after 1 day. It is filed as functional, organism-based. The following applies: 24 h. Put shortly: (§1)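 M. incognita (Italian population reared on tomato cv. Roma VF) J2 hatched from egg masses in distilled water at 25 ± 2 °C. Methanol stocks diluted with Tween 20 in water (final methanol ≤1% v/v). Working solution at double strength mixed 1:1 with a suspension of 25 J2 per well. Held covered, dark, 20 °C. Paralysis scored by inverted microscope. Corrected by Schneider-Orelli against water control. EC50 from log-logistic regression. Six replicates; four experiments.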

Test [2] deals with Meloidogyne incognita. The test is described as follows: Nematicidal activity against Meloidogyne incognita (root-knot nematode) juveniles J2 assessed as paralysis after 1 hr. It is filed as functional, organism-based. Put shortly:
as §1

Test [3] relates to Meloidogyne incognita. The test is described as follows: Toxicity against Meloidogyne incognita (root-knot nematode) juveniles J2 at 100 mg/L after 24 hr. It is filed as functional. Put shortly:
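J2 were immersed in 100 mg/L test solution in multiwell plates containing 25 J2 per well. Plates were held in the dark at 20 °C. Paralysis or death was scored by microscope after 24 h and corrected against the water control.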

Converted amounts (≈) assume the structure as drawn. Some results are limits rather than exact numbers.

Consider `N#Cc1ccc(C#N)s1` [2,5-THIOPHENEDINITRILE], for which the EC50 in test [1] and in test [2] was greater than 250 µg/mL each time.
As to `O=Cc1cccs1` [2-THIOPHENENECARBOXALDEHYDE], the EC50 in test [1] was 14.1 µg/mL (≈ 126 µM); in test [2] it was 105 µg/mL (≈ 936 µM). The mortality at 100 µg/mL in test [3] was 100%.
In the case of `O=C1CCCN1` [2-PYRROLIDONE], the EC50 in test [1] and in test [2] was greater than 250 µg/mL in each case.
For `N#Cc1ccc(C=O)s1`, the EC50 in test [1] and in test [2] was greater than 250 µg/mL each time.
Take `O/N=C/c1cccs1` [2-THIOPHENECARBOXALDEHYDE OXIME]: the EC50 in test [1] and in test [2] was greater than 250 µg/mL throughout.
In the case of `N#Cc1c[nH]c2ccccc12`, the EC50 is 68.9 µg/mL (≈ 485 µM) in test [1] and greater than 250 µg/mL in test [2].
In the case of `Cn1cccc1C=O`, the EC50 in test [1] and in test [2] was greater than 1000 µg/mL in each case.
Turning to `O=Cc1cccnc1` [NICOTINALDEHYDE], the EC50 was greater than 10 µg/mL in test [1] and greater than 250 µg/mL in test [2].
On the same counts, the results for `O=C1Nc2ccccc2C1=O` [ISATIN] are greater than 250 µg/mL and greater than 250 µg/mL.
As for `O=Cc1ccccn1` [2-PYRIDINECARBOXALDEHYDE], the EC50 in test [1] stood at 3.6 µg/mL (≈ 33.6 µM); in test [2], 25 µg/mL (≈ 233 µM). The mortality at 100 µg/mL in test [3] was 100%.
`O=Cc1ccc[nH]1`: the EC50 in test [1] was 392 µg/mL (≈ 4120 µM); in test [2], greater than 1000 µg/mL.
On the same counts, the results for `CN=C=S` [METHYLISOTHIOCYANATE] are 7.86 µg/mL (≈ 107 µM) and greater than 10 µg/mL.
On the same counts, the results for `O=Cc1ccc(C=O)s1` [2,5-THIOPHENENEDICARBOXALDEHYDE] are 1.13 µg/mL (≈ 8.06 µM) and 1.2 µg/mL (≈ 8.56 µM).
The corresponding values for `N#Cc1cccs1` [2-THIOPHENECARBONITRILE] are greater than 100 µg/mL and greater than 100 µg/mL.
For the compound `O=Cc1c[nH]c2ccccc12` [3-FORMYLINDOLE], the EC50 in test [1] was 301 µg/mL (≈ 2070 µM); in test [2] it was greater than 250 µg/mL.

As usually defined, the EC50 is the midpoint of the concentration-response curve. A word on the mortality: it is the share of the test organisms that died. Low readings indicate a weak lethal effect, high ones a strong lethal effect.
